# Source: ChEMBL document CHEMBL4513216, “Probing the Open Global Health Chemical Diversity Library for Multistage-Active Starting Points for Next-Generation Antimalarials” (ACS Infect Dis, 2020)
# Assay: Toxicity liver stage against HepG2, at 10uM
# Format: cell-based
# Design: test concentration 10 uM, cell line HepG2-A16-CD81EGFP
# Conditions: human, HepG2-A16-CD81EGFP cells; read-out: INHIBITION
# How it was run: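 Uninfected HepG2-A16-CD81EGFP cells, 3 × 10^3 per well, 1536-well, plated on prespotted compound at 10 μM final, parasite-free screening media added to match infected plates; puromycin 10 μM positive, DMSO 0.5% negative; run in parallel with 48 h PbLuc assay at 37 °C, 5% CO2; viability by CellTiter-Glo luminescence, normalized to controls.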
row,Structure (SMILES),cytotoxicity at 10 µM [%]
1,Cc1noc(C)c1CNCc1nn(-c2ccccc2)c2c1CCC2,1.83
2,CC(=O)N1CCC(N2CCN3C(=O)N(c4ccccc4)C[C@H]3C2)CC1,1.35
3,Cc1nnc(C2CCN(C(=O)c3ccc(-n4cccc4)cc3)CC2)s1,6.4
4,O=C1COc2ccc(Br)cc2CN1CC1CC1,-3.46
5,CC1(C)CC(=O)c2cnc3nc(N4CCCC4)[nH]c(=O)c3c2C1,-2
6,Cn1cnnc1S(=O)(=O)C1CCN(S(=O)(=O)c2c(Cl)cccc2Cl)CC1,-14.2
7,CC(C)NC(=O)c1sccc1N(C)S(=O)(=O)c1ccc(Cl)cc1,9.22
8,O=C1CC2(CCN(S(=O)(=O)c3cccs3)C2)CN1c1ccccc1 (centres undefined),5.08
9,C[C@H]1C[C@@H]2CCN(C(=O)c3ccncn3)C[C@H]2O1,-18.4
10,CN(C)c1ncc(I)c(C2CCCCN2C)n1 (centres undefined),1.74
11,O=C(NCc1ccc2c(c1)OCO2)[C@@H]1C=CCN1c1ncccn1,0.146
12,Cc1cc(C)nc(Nc2ccc(C3CCCCN3)cn2)n1 (centres undefined),11.7
13,CC(=O)N[C@@H]1CN(S(=O)(=O)c2ccc(Cl)cc2)C[C@H]1O,7.03
14,NC(=O)C1(Cc2ccc(-c3ccccc3)cc2)CCCNC1 (centres undefined),0.772
15,CCNC(=O)C1(Cc2ccc(-c3ccccc3)cc2)CCCNC1 (centres undefined),-3.73
16,COCCS(=O)(=O)Nc1cc(Cl)ccn1,2.62
17,CC(NC1(CNS(C)(=O)=O)CCOCC1)c1ccccc1 (centres undefined),6.72
18,CNC(=O)C(CC(C)C)NC(=O)c1cccc(-c2n[nH]c(C)n2)c1 (centres undefined),9.04
19,COc1ccc(Br)cc1CC(=O)Nc1cc(C)n[nH]1,-0.405
20,Cc1ccc(S(=O)(=O)N2CC(C)Oc3ncccc32)c(C)c1 (centres undefined),5.35
21,O=C(Nc1cccnc1-n1cncn1)C1CCC1,-4.32

row,Structure (SMILES),cytotoxicity at 10 µM [%]
1,CN(C(=O)NCC1(CN2CCOCC2)CCCCC1)C1CC1,-1.91
2,Cn1cc(-c2nc(CN3CCOC(Cn4cccn4)C3)cs2)cn1 (centres undefined),-4.04
3,COc1c(C2CCCN2C(=O)c2cnn(C)c2C2CC2)c(C)nn1C (centres undefined),-2.43
4,Cc1ccccc1S(=O)(=O)CCOC(C)C,0.456
5,Cn1cc(CNc2ccc(F)c(N3CCCS3(=O)=O)c2)cn1,-12.8
6,CN(CCN1CCOCC1)C(=O)C1(c2ccc(F)cc2F)CCC1,-6.68
7,Cc1ccc(OC(C)CNC(=O)c2c[nH]nn2)cc1 (centres undefined),-0.0422
8,FC(F)(F)c1ccnc(N2CCCN(C3CCOCC3)CC2)c1,-7.49
9,CCN(C(=O)CN1CCCC1c1ccc(OC)cc1)c1ccccc1C (centres undefined),0.623
10,CC(=O)N1CCc2ccc(S(=O)(=O)N3CCCCC3C)cc21 (centres undefined),-10.3
11,NS(=O)(=O)CCNC(=O)c1cc2cccc(F)c2o1,2.46
12,COc1ccccc1CC(C)(C)NC(=O)CN(C)C(C)C,3.04
13,CC(C)(C)CC(=O)NCC(=O)NCC(O)c1ccc2ccccc2c1 (centres undefined),9.73
14,CN(C(=O)Nc1ccccn1)C1CCCN(c2ccccc2)C1=O (centres undefined),-6.63
15,Cc1cc(C)nc(NC2CCOC3(CCCC3)C2)n1 (centres undefined),7.93
16,CCN(C(=O)CN(CC(N)=O)C(C)C)C1=CCCC1,14.1
17,Cc1nn(C)c(N(C)C)c1CNCC(O)COc1ccc(F)cc1 (centres undefined),0.769
18,CCOCCN1CCN(Cc2nnc(C3CC3)o2)CC1CC (centres undefined),-5.67
19,CC(C)C1CN(C(=O)c2ccc(C(N)=O)cc2)CCS1 (centres undefined),-4.03
20,Cn1cc(CCNC(=O)NC2CCS(=O)(=O)C2)cn1 (centres undefined),-12.9
21,COc1ccc(C2CCCN2C(=O)NCCNc2ncccn2)cc1 (centres undefined),-8.18

row,Structure (SMILES),cytotoxicity at 10 µM [%]
1,Cc1ccc(C(=O)O)cc1S(=O)(=O)Nc1nn(-c2ccccc2)cc1C,-8.84
2,Cc1nn(C)c(C)c1C1CCCN1C(=O)c1ccc(Cl)o1 (centres undefined),-5.15
3,FC(F)(F)CCc1ccnc(N2CCN(Cc3ccncc3)CC2)n1,-21.2
4,CC1c2cccn2CCN1C(=O)CCc1nc(-c2ccccc2)no1 (centres undefined),0.45
5,O=S(=O)(NC1CCCN(c2ncccn2)C1)N1CCCCCC1 (centres undefined),12.7
6,Fc1cccc(C2(CNC3CCSC3)CCOCC2)c1 (centres undefined),-1.86
7,CCn1c(C2CCN(C(=O)CCc3cc(Cl)no3)CC2)nn(C)c1=O,-7.09
8,O=C(NCc1cc2n(n1)CCCNC2)c1cn2cc(Cl)ccc2n1,-10.1
9,Cc1cc(C[C@@H]2COC[C@@H]2NC(=O)Cn2c(=O)oc3ccccc32)on1,-14
10,CN(Cc1ccc(F)cc1)[C@@H]1CN(C(=O)c2cccs2)C[C@H]1O,3.92
11,Cc1ccc(F)cc1S(=O)(=O)Nc1ccc2c(C(=O)O)c[nH]c2c1,-3.53
12,CN(Cc1ccco1)C(=O)CN1CCOC(Cn2cncn2)C1 (centres undefined),-7.36
13,CCc1c(C(=O)N2CCN(c3cnccn3)CC2)cnn1C(C)(C)C,-13
14,O=C(c1cc(C2CC2)[nH]n1)N1CCN(Cc2ccncc2)CC1,-10.9
15,CC1COCCN1Cc1nc(-c2ccc(F)cc2)no1 (centres undefined),-9.4
16,CC(C)c1cnc(CN2CCCC(c3cc(C(N)=O)[nH]n3)C2)o1 (centres undefined),-13.5
17,CCC1c2ccsc2CCN1C(=O)NCCc1ccccn1 (centres undefined),-12.4
18,Cc1nc(C)c(CC(=O)Nc2nnc(C3CC3)s2)c(=O)[nH]1,-11.2
19,Fc1ccc(-c2nc(CN3CCCCC3Cn3cncn3)co2)cc1 (centres undefined),-8.18
20,CCc1nc(CN2CCOC(Cn3nc(C)cc3C)C2)no1 (centres undefined),4.36
21,O=C(CCc1ccc2c(c1)OCO2)N1CCCCC1Cn1cccn1 (centres undefined),-17.2

row,Structure (SMILES),cytotoxicity at 10 µM [%]
1,Cc1cnn(CC2CCCCN2C(=O)c2cccc(C(N)=O)c2)c1 (centres undefined),-0.775
2,Cc1cnn(CC2CCCCN2C(=O)c2ccc(CN(C)C)cc2)c1 (centres undefined),-11.4
3,Cc1cn2c(n1)CCC(NC(=O)c1cncnc1C)C2 (centres undefined),-3.56
4,CCc1nc(C2CCCN2Cc2nnc(CC)o2)no1 (centres undefined),-5.36
5,O=C(CN1CCN(c2ccc3nncn3n2)CC1)NC1CCCC1,-33.9
6,CCn1cnnc1CNC(=O)N1CCN(c2cccs2)CC1,-2.07
7,COc1ccc(CC(=O)N2CCc3nnc(N(C)C)cc3C2)cc1F,-9.5
8,CCOCC(O)CN1CCN(C(=O)c2ccccc2Cl)CC1 (centres undefined),-1.96
9,Cc1cc(C2CCCN(CCc3ccccn3)C2)n[nH]1 (centres undefined),-10.4
10,O=C(c1ccn(-c2cccc(Cl)c2)n1)N1CCN(C2CC2)CC1,-7.03
11,Cc1cc(C(=O)NCc2ccc(N3CCCC(C(N)=O)C3)cc2)no1 (centres undefined),-3.37
12,CC(Cc1ccco1)NC(=O)Nc1cnn(CC(N)=O)c1 (centres undefined),7.82
13,O=C(NCCn1ccnc1)NCC(c1ccco1)N1CCCCC1 (centres undefined),3.44
14,CN(C)CCCN(Cc1ccco1)Cc1ccnn1C1CCCCO1 (centres undefined),-2.52
15,OC(CN1CCN(Cc2ccc(F)cc2)CC1)C1CC1 (centres undefined),-23.4
16,CNC(C(=O)OC)c1cc(F)ccc1F (centres undefined),-1.07
17,CN(C)CC(=O)N1CC2(CCN(C(=O)Nc3ccccc3)C2)C1,4.17
18,O=C(CN1CCC[C@@H]1C(=O)O)NCCOc1cccc(C(F)(F)F)c1,-1.7
19,NCC1CCCCN1C(=O)Cc1cccc(Br)c1 (centres undefined),0.907
20,NCC1CCCCN1C(=O)Cc1ccc(F)c(F)c1 (centres undefined),-1.5
21,O=C(c1cnccn1)N1CCOCC2(CCN(C3CCOCC3)C2)C1 (centres undefined),-7.94
